In PMC3518043 (Biochemistry, 2012):

Legend:
Assay type in all cases: binding
[1] = system: histone H3 combinatorial peptide library; test: on-bead 5,000-member combinatorial histone H3 library screen; details: for occurrence of peptides with high methylation at H3K4 (me2/3) / occurrence of peptides with low methylation at H3K4 (K4unmod and K4me): PHD1-2 screen
How it was run: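 One-bead-one-peptide H3 combinatorial library (5,000 members) incubated sequentially with GST-tagged PHD fingers, GST-specific primary antibody, biotinylated secondary antibody, then streptavidin-alkaline phosphatase for bead detection.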

[2] = system: histone H3 tail peptide (1-12); test: 1H,15N HSQC NMR titration with H3 peptide; details: 0.1 mM 15N-labeled PHD1-2; H3 (1-12)
How it was run: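 15N-labelled CHD5 PHD1-2 expressed in E. coli BL21(DE3) pLysS grown in 15NH4Cl minimal medium and induced with 0.5 mM IPTG. GST fusion purified on glutathione agarose and tag cleaved with PreScission protease. Buffer was 20 mM Tris pH 6.8, 150 mM NaCl, 3 mM DTT. 1H,15N HSQC spectra of 0.1 mM protein recorded at 600 MHz with increasing amounts of H3 (1-12) peptide.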

[3] = system: histone H3 N-terminus; test: overall signal intensity in histone peptide array / peptide screens; details: both peptide screens; at the same molar concentrations
[4] = system: immobilized histone H3 (1-11); test: surface plasmon resonance
[5] = system: unmodified histone H3 N-terminus (first eleven amino acids); test: Amplified Luminescent Proximity Homogeneous Assay; details: 10 μM protein, only biotin- or only 6×His-peptide
How it was run: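 Recombinant CHD5 PHD constructs and H3 (1-11) peptides carrying either a 6×His tag or biotin were diluted in StabilCoat buffer to final 10 μM protein and 1 μM peptide. Mixtures shaken 30 min at ambient temperature. Donor and acceptor beads added at 15 μg/mL each (working), then shaken 30 min in the dark. Emission read at 570/100 nm with ALPHA filters.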

[6] = bivalent binding model (bivalent analyte), pH 7.5

- binding events in NMR titration [2]: two distinct binding events
- increase in affinity (lower Kd) compared with PHD1 and PHD2 alone ([4]; 1:1 Langmuir model): 4-11 fold
- off-rate kd ([4]; 1:1 Langmuir model, biotinylated H3 (1-11) on SA chip, pH 7.5): 0.00348 ± 5e-05 s⁻¹
- slower last off-rate (kd) compared with individual domains ([4]; last off-rate of PHD1-2 vs kd values of individual domains): 5-6 fold
B1: PHD1-2: tandem PHD-fingers of CHD5 (338-468), GST fusion in pGEX-KG; tag cleaved for SPR and NMR (protein)
chain: YETDHQDYCEVCQQGGEIILCDTCPRAYHLVCLDPELEKAPEGKWSCPHCEKEGIQWEPKDDDDEEEEGGCEEEEDDHMEFCRVCKDGGELLCCDACPSSYHLHCLNPPLPEIPNGEWLCPRCTCPPLKGK
modifications: left off: GST, end not stated, kept
- occurrence of unmodified lysine-4 among positive beads ([1]; H3K4unmod, MALDI-TOF identification): 44 out of 90
- occurrence of H3T3 phosphorylation among positive beads ([1]; H3T3ph): 0 out of 90
- occurrence of H3T6 phosphorylation among positive beads ([1]; H3T6ph): 0 out of 90
- occurrence of peptides with high methylation at H3K4 (me2/3) ([1]; all peptides): 13%
- occurrence of peptides with low methylation at H3K4 (K4unmod and K4me) ([1]; all peptides): 74%
- occurrence of peptides with high methylation at H3K4 (me2/3) ([1]; peptides also containing R2me2a or R2me2s): 6%
- occurrence of peptides with low methylation at H3K4 (K4unmod and K4me) ([1]; peptides only containing Rme2a/s at H3R2): 91%
- overall signal intensity compared to either domain alone [3]: notably higher
- ka1 [4, 6]: 324 ± 11 M⁻¹ s⁻¹
- ka2 [4, 6]: 2.9×10^−5 ± 1×10^−6 1/RUs
- kd1 [4, 6]: 0.120 ± 0.005 s⁻¹
- kd2 [4, 6]: 0.00218 ± 3e-05 s⁻¹
- ALPHA signal with either functionalized peptide alone [5]: no signal above background
